The source of these data is ChEMBL document CHEMBL1155887, “Structure-activity relationships of 2-aryl-1H-indole inhibitors of the NorA efflux pump in Staphylococcus aureus” (2008).

Molecules are shown by their SMILES. In brackets after ≈: the same amount, converted by molar mass. Activity calls are given as the source filed them. The calls are words filed in the database; no cut-off is given here.

One experiment has as its target T1, Quinolone resistance protein NorA (Staphylococcus aureus) (UniProt P0A0J7).
T1 sequence (whole entry): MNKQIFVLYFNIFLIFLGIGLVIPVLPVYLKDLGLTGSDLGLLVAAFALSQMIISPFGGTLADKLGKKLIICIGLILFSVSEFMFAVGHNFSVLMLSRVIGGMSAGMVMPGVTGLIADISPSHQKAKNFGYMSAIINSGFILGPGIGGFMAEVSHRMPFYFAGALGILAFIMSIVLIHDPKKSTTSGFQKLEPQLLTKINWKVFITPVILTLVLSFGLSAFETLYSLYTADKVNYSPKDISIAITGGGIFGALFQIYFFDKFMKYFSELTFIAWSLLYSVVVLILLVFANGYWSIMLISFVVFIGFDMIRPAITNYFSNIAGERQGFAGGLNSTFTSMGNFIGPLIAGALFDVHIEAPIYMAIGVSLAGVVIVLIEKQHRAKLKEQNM
Briefly: Inhibition of NorA efflux pump in Staphylococcus aureus K2378 overexpressing NorA assessed as drug level required for two fold potentiation of berberine MIC at 1.56 to 100 ug/mL after 20 hrs by serial dilution method. In a few lines:
(§1)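 Checkerboard of serial 2-fold dilutions of berberine chloride against inhibitor, with inhibitor at 1.56–100 µg/mL. Berberine ranges were 12.5–100 µg/mL for 8325-4 and 200–800 µg/mL for K2378. Each agent was also diluted alone. Cells at 5 10^5 CFU/mL (final), 37 °C for 20 h, read at 600 nm; OD <0.05 counted as no growth. Inhibitor MIC is the lowest concentration lowering the berberine MIC at least 2-fold.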
As for `O=[N+]([O-])c1ccc2[nH]c(-c3ccc(CO)cc3)cc2c1`, the MIC is 2 µM.
The same measure, in the same setting: with `COC(=O)c1cccc(-c2cc3cc([N+](=O)[O-])ccc3[nH]2)c1` the figure was 1 µM; with `O=[N+]([O-])c1ccc2[nH]c(-c3ccccc3CO)cc2c1`, 47 µM.
For the molecule `O=S(=O)(O)c1ccc2[nH]c(-c3ccccc3)cc2c1`, the outcome was inactive.
As to `OCc1cccc(-c2cc3ccccc3[nH]2)c1`, the MIC stood at 45 µM.
For the molecule `COC(=O)c1ccc2[nH]c(-c3ccccc3)cc2c1`, the outcome was inactive.
With `COC(=O)c1cccc(-c2cc3ccccc3[nH]2)c1`, the MIC came out at 10 µM.
On the same count and under the same terms, with `OCc1ccccc1-c1cc2ccccc2[nH]1` the figure was 45 µM.

Another experiment has as its system Staphylococcus aureus. Briefly: Antibacterial activity against wild type Staphylococcus aureus 8325-4 after 18 to 20 hrs by serial dilution method. The class given is functional. The method, boiled down: (§2)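 Compound alone, without berberine. Cells at 10^5 CFU/mL inoculated into broth and given serial 2-fold dilutions of compound. Incubated 18–20 h at 37 °C, with growth read as absorbance at 600 nm. MIC is the concentration completely inhibiting growth; testing limit 1000 µM.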
Consider `COc1ccc2cc3[n+](cc2c1OC)CCc1cc2c(cc1-3)OCO2` [BERBERINE CHLORIDE], for which the MIC amounted to 269 µM.
On the same count and under the same terms, with `O=[N+]([O-])c1ccc2[nH]c(-c3ccc(CO)cc3)cc2c1` the figure was more than 1000 µM; with `COC(=O)c1cccc(-c2cc3cc([N+](=O)[O-])ccc3[nH]2)c1`, more than 1000 µM; with `O=[N+]([O-])c1ccc2[nH]c(-c3ccccc3CO)cc2c1`, more than 1000 µM.
As for `COS(=O)(=O)c1ccc2[nH]c(-c3ccccc3)cc2c1`, the MIC turned out to be 174 µM (≈ 50 µg/mL).
For `O=S(=O)(O)c1ccc2[nH]c(-c3ccccc3)cc2c1`, the MIC was more than 1000 µM.
As to `CCCOS(=O)(=O)c1ccc2[nH]c(-c3ccccc3)cc2c1`, the MIC was 79.3 µM (≈ 25 µg/mL).
Still for that read-out and setting: with `OCc1cccc(-c2cc3ccccc3[nH]2)c1` the figure was more than 1000 µM.
On the same count and under the same terms, with `COC(=O)c1ccc2[nH]c(-c3ccccc3)cc2c1` the figure was more than 1000 µM; with `COC(=O)c1cccc(-c2cc3ccccc3[nH]2)c1`, more than 1000 µM; with `OCc1ccccc1-c1cc2ccccc2[nH]1`, more than 1000 µM.

The next experiment addresses T1, Quinolone resistance protein NorA (Staphylococcus aureus). Briefly: Inhibition of NorA efflux pump in wild type Staphylococcus aureus 8325-4 assessed as drug level required for two fold potentiation of berberine MIC at 1.56 to 100 ug/mL after 20 hrs by serial dilution method. The method, boiled down:
as §1
As to `O=[N+]([O-])c1ccc2[nH]c(-c3ccc(CO)cc3)cc2c1`, the MIC amounted to 2 µM.
Same read-out and setting: with `COC(=O)c1cccc(-c2cc3cc([N+](=O)[O-])ccc3[nH]2)c1` the figure was 1 µM; with `O=[N+]([O-])c1ccc2[nH]c(-c3ccccc3CO)cc2c1`, 47 µM.
Consider `O=S(=O)(O)c1ccc2[nH]c(-c3ccccc3)cc2c1`, for which the outcome was inactive.
`OCc1cccc(-c2cc3ccccc3[nH]2)c1`: the MIC was found to be 45 µM.
`COC(=O)c1ccc2[nH]c(-c3ccccc3)cc2c1`: the result was inactive.
Take `COC(=O)c1cccc(-c2cc3ccccc3[nH]2)c1`: the MIC is 5 µM.
Turning to `OCc1ccccc1-c1cc2ccccc2[nH]1`, the MIC was 45 µM.

The next experiment relates to Staphylococcus aureus. Briefly: Antibacterial activity against Staphylococcus aureus K2378 overexpressing NorA after 18 to 20 hrs by serial dilution method. The class given is functional. In a few lines:
as §2
In turn, `COc1ccc2cc3[n+](cc2c1OC)CCc1cc2c(cc1-3)OCO2` [BERBERINE CHLORIDE] came in with an MIC of 2150 µM.
The molecule `COS(=O)(=O)c1ccc2[nH]c(-c3ccccc3)cc2c1` returned an MIC of 174 µM (≈ 50 µg/mL).
On the same count and under the same terms, with `CCCOS(=O)(=O)c1ccc2[nH]c(-c3ccccc3)cc2c1` the figure was 79.3 µM (≈ 25 µg/mL).

The target in another experiment is T1, Quinolone resistance protein NorA (Staphylococcus aureus). Briefly: Inhibition of NorA efflux pump in NorA knockout Staphylococcus aureus K1758 assessed as drug level required for two fold potentiation of berberine MIC at 1.56 to 100 ug/mL after 20 hrs by serial dilution method.
As for `O=[N+]([O-])c1ccc2[nH]c(-c3ccc(CO)cc3)cc2c1`, the MIC is 5 µM.
Take `COC(=O)c1cccc(-c2cc3cc([N+](=O)[O-])ccc3[nH]2)c1`: the MIC worked out at 0.51 µM.
For the molecule `O=[N+]([O-])c1ccc2[nH]c(-c3ccccc3CO)cc2c1`, the MIC stood at 24 µM.
Regarding `O=S(=O)(O)c1ccc2[nH]c(-c3ccccc3)cc2c1`, the outcome was inactive.
The same measure, in the same setting: with `OCc1cccc(-c2cc3ccccc3[nH]2)c1` the entry was “inactive”; with `COC(=O)c1ccc2[nH]c(-c3ccccc3)cc2c1`, “inactive”.
On to `COC(=O)c1cccc(-c2cc3ccccc3[nH]2)c1`, for which the MIC was determined as 40 µM.
Consider `OCc1ccccc1-c1cc2ccccc2[nH]1`, for which the outcome was inactive.

The next experiment deals with Staphylococcus aureus. Nature of the experiment: Antibacterial activity against NorA knockout Staphylococcus aureus K1758 after 18 to 20 hrs by serial dilution method. The experiment is classed as functional. In a few lines: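 Compound alone, without berberine: cells at 10^5 CFU/mL in broth, serial 2-fold dilutions of compound, 18–20 h at 37 °C, growth read at 600 nm. MIC is the lowest concentration giving complete growth inhibition. The testing limit was 1000 µM.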
On to `COc1ccc2cc3[n+](cc2c1OC)CCc1cc2c(cc1-3)OCO2` [BERBERINE CHLORIDE], for which the MIC came to 67 µM.
Same read-out and setting: with `O=[N+]([O-])c1ccc2[nH]c(-c3ccc(CO)cc3)cc2c1` the figure was more than 1000 µM; with `COC(=O)c1cccc(-c2cc3cc([N+](=O)[O-])ccc3[nH]2)c1`, more than 1000 µM.
The molecule `O=[N+]([O-])c1ccc2[nH]c(-c3ccccc3CO)cc2c1` returned an MIC of more than 1000 µM.
Still for that read-out and setting: with `COS(=O)(=O)c1ccc2[nH]c(-c3ccccc3)cc2c1` the figure was 174 µM (≈ 50 µg/mL); with `O=S(=O)(O)c1ccc2[nH]c(-c3ccccc3)cc2c1`, more than 1000 µM; with `CCCOS(=O)(=O)c1ccc2[nH]c(-c3ccccc3)cc2c1`, 79.3 µM (≈ 25 µg/mL).
Consider `OCc1cccc(-c2cc3ccccc3[nH]2)c1`, for which the MIC is more than 1000 µM.
Take `COC(=O)c1ccc2[nH]c(-c3ccccc3)cc2c1`: the MIC was more than 1000 µM.
With `COC(=O)c1cccc(-c2cc3ccccc3[nH]2)c1`, the MIC is more than 1000 µM.
Still for that read-out and setting: with `OCc1ccccc1-c1cc2ccccc2[nH]1` the figure was more than 1000 µM.

For a further experiment, the target named is T1, Quinolone resistance protein NorA (Staphylococcus aureus). Nature of the experiment: Inhibition of NorA efflux pump overexpressed Staphylococcus aureus K2361 assessed as increase in antibacterial activity of berberine at 0.8 ug/mL.
Turning to `O=[N+]([O-])c1ccc2[nH]c(-c3cc(OCc4ccccc4)ccc3CO)cc2c1`, the fold change (FC) is more than 15.
